The record followed here is ChEMBL document CHEMBL4359879, “Synthesis and evaluation of 2-carboxy indole derivatives as potent and selective anti-leukemic agents” (Eur J Med Chem, 2019).

Active and inactive are the calls of the source. The rule behind the calls is not given here.

Common to all, as to assay type: functional, cell-based
The subject of one test is CCRF-CEM. Briefly: Antiproliferative activity against human CEM cells incubated for 48 hrs by MTT assay. In a few lines:
(§1)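 Cells grown in RPMI-1640 with 10% FBS, penicillin/streptomycin, 37 °C, 5% CO2. After 48 h of exposure to a dilution series, MTT was added (0.5 mg/ml final) for 4 h. Formazan was dissolved overnight in acidic SDS (10% SDS, 0.01 mol/L HCl) and absorbance read at 570 and 620 nm. Survival was expressed relative to controls, and EC50 was fitted from dose-response curves.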

The subject of another test is RS4-11. Description: Antiproliferative activity against human RS4:11 cells incubated for 48 hrs by MTT assay. The following applies: RS4-11, 48 h. In a few lines:
as §1

Test [1] relates to HL-60. Description: Induction of differentiation in human HL60 cells assessed as increase in CD14 positive cells at 100 nM incubated for 48 hrs by 7-AAD staining-based flow cytometric analysis. In a few lines: (§2)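 Vitamin D3 at 100 nM and ATRA at 2 μM served as positive controls. Stained with APC anti-CD11b and PE anti-CD14 for 30 min at 4 °C, then 7-AAD.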
The subject of test [2] is HL-60. Description: Induction of differentiation in human HL60 cells assessed as increase in CD11b positive cells at 2 uM incubated for 48 hrs by 7-AAD staining-based flow cytometric analysis. In a few lines:
as §2

Turning to `COC(=O)c1[nH]c2cc(OC)ccc2c1C`, the EC50 with CCRF-CEM and in the test on RS4-11 was > 100 µM each time.

Turning to `COC(=O)c1c(-c2ccc(C(F)(F)F)cc2)c2ccc(OC)cc2n1C`, the EC50 with CCRF-CEM and in the test with RS4-11 was > 100 µM in each case.

Regarding `COC(=O)c1c(-c2ccc(C(F)(F)F)cc2)c2ccc(OC)cc2n1Cc1ccccc1`, the EC50 in the test on CCRF-CEM and in the test with RS4-11 was > 100 µM in each case.

As to `COC(=O)c1[nH]c2cc(OC)ccc2c1-c1ccc(Br)cc1`, the figures for the EC50 with CCRF-CEM and with RS4-11 were 0.33 µM and 0.2 µM, respectively.

In the case of `COC(=O)c1[nH]c2ccccc2c1-c1ccccc1`, the EC50 in the test on CCRF-CEM was 35.8 µM; with RS4-11, 95.2 µM.

As to `COc1ccc2c(-c3ccc(C(F)(F)F)cc3)c(C(=O)OC(C)(C)C)[nH]c2c1`, the EC50 in the test on CCRF-CEM and in the test on RS4-11 was > 100 µM throughout.

For `COC(=O)c1[nH]c2cc(OC)ccc2c1C(=O)OC`, the EC50 in the test on CCRF-CEM and with RS4-11 was > 100 µM in each case.

With `COC(=O)c1[nH]c2cc(OC)ccc2c1CC(C)C`, the EC50 in the test on CCRF-CEM worked out at 16.6 µM; in the test with RS4-11, 37.8 µM.

For `COC(=O)c1[nH]c2cc(OC)ccc2c1-c1ccccc1OC`, the half-maximal effective concentration (EC50) in the test with CCRF-CEM worked out at 1.9 µM; in the test with RS4-11 it was 10.5 µM.

As to `C=C1/C(=C\C=C2/CCC[C@]3(C)[C@@H]([C@H](C)CCCC(C)(C)O)CC[C@@H]23)C[C@@H](O)C[C@@H]1O`, the result in the test with HL-60 [1] was Active.

As for `COC(=O)c1c(-c2ccc(C(F)(F)F)cc2)c2ccc(OC)cc2n1O`, the EC50 in the test with CCRF-CEM came to 0.39 µM; with RS4-11, 0.3 µM.

For the compound `COC(=O)c1[nH]c2cc(C(F)(F)F)ccc2c1-c1ccccc1`, the EC50 with CCRF-CEM and with RS4-11 was > 100 µM in each case.

On to `CC1=C(/C=C/C(C)=C/C=C/C(C)=C/C(=O)O)C(C)(C)CCC1`, for which the outcome with HL-60 [2] was Active.

For the compound `COC(=O)c1[nH]c2cc(O)ccc2c1-c1ccc(C(F)(F)F)cc1`, the EC50 in the test on CCRF-CEM was 9.9 µM; in the test on RS4-11 it was 10.3 µM.

As to `COC(=O)c1[nH]c2cc(OC)ccc2c1-c1ccc(F)cc1`, the EC50 came out at 10 µM in the test on CCRF-CEM and 85.6 µM in the test on RS4-11.

As to `COC(=O)c1[nH]c2ccccc2c1-c1ccc(F)cc1`, the EC50 in the test on CCRF-CEM and with RS4-11 was > 100 µM throughout.

As for `COC(=O)c1[nH]c2cc(OC)ccc2c1C(C)C`, the figures for the EC50 with CCRF-CEM and with RS4-11 were > 100 µM and 81.5 µM, respectively.

Take `COC(=O)c1[nH]c2cc(C(F)(F)F)ccc2c1-c1ccc(C(F)(F)F)cc1`: the concentration giving a half-maximal response (EC50) in the test on CCRF-CEM and in the test on RS4-11 was > 100 µM throughout.

On to `CCc1c(C(=O)OC)[nH]c2cc(OC)ccc12`, for which the EC50 with CCRF-CEM and in the test on RS4-11 was > 100 µM throughout.

As to `CCOC(=O)c1[nH]c2cc(OC)ccc2c1-c1ccc(C(F)(F)F)cc1`, the EC50 in the test with CCRF-CEM and with RS4-11 was > 100 µM in each case.

In the case of `COC(=O)c1[nH]c2cc(OC)ccc2c1C1CCCCC1`, the EC50 in the test on CCRF-CEM is 80.2 µM; with RS4-11, > 100 µM.

For the compound `COC(=O)c1[nH]c2cc(C(F)(F)F)ccc2c1-c1ccc(OC)cc1`, the EC50 with CCRF-CEM and with RS4-11 was > 100 µM throughout.

With `COC(=O)c1[nH]c2ccc(OC)cc2c1-c1ccc(C(F)(F)F)cc1`, the EC50 in the test on CCRF-CEM and in the test on RS4-11 was > 100 µM each time.

For the compound `COc1ccc2c(-c3ccc(C(F)(F)F)cc3)c(C(=O)N3CCOCC3)[nH]c2c1`, the EC50 was 29.7 µM with CCRF-CEM and 47.6 µM with RS4-11.

Turning to `COC(=O)Cc1c(C(=O)OC)[nH]c2cc(OC)ccc12`, the 50% effective concentration (EC50) with CCRF-CEM and in the test on RS4-11 was > 100 µM in each case.

On to `COC(=O)c1[nH]c2cc(OC)ccc2c1-c1ccc(Cl)c(Cl)c1`, for which the EC50 turned out to be 0.58 µM in the test with CCRF-CEM and 3.8 µM in the test with RS4-11.

Regarding `COC(=O)c1[nH]c2cc(OC)ccc2c1Cc1ccccc1`, the EC50 in the test with CCRF-CEM came to 8.7 µM; in the test on RS4-11, 61.6 µM.

Regarding `COC(=O)c1[nH]c2ccccc2c1-c1ccc(OC)cc1`, the EC50 in the test with CCRF-CEM and in the test on RS4-11 was > 100 µM each time.

Take `COc1ccc2c(-c3ccc(C(F)(F)F)cc3)c(C(=O)O)[nH]c2c1`: the EC50 in the test on CCRF-CEM worked out at 19.8 µM; in the test on RS4-11 it was 24.4 µM.

In the case of `COc1ccc2c(-c3ccc(C(F)(F)F)cc3)c(C(=O)N[C@@H](Cc3ccccc3)C(=O)O)[nH]c2c1`, the EC50 in the test on CCRF-CEM came out at 52 µM; in the test with RS4-11, 43.1 µM.

As to `COC(=O)c1[nH]c2ccccc2c1-c1ccc(C(F)(F)F)cc1`, the EC50 in the test with CCRF-CEM and in the test on RS4-11 was > 100 µM throughout.
